Test results reported in ChEMBL document CHEMBL5257020, “Discovery of a 9-mer Cationic Peptide (LTX-315) as a Potential First in Class Oncolytic Peptide” (J Med Chem, 2016).
Where a SMILES comes first, the peptide text is derived from it. [ ]: non-standard residue; d: D form. ξ: configuration not given here. ξAla(9-anthryl) = NC(Cc1c2ccccc2cc2ccccc12)C(=O)O; Dip = N[C@H](C(=O)O)C(c1ccccc1)c1ccccc1; ξBip = NC(Cc1ccc(-c2ccccc2)cc1)C(=O)O; ξDip = NC(C(=O)O)C(c1ccccc1)c1ccccc1; ξ1Nal = NC(Cc1cccc2ccccc12)C(=O)O; ξ2Nal = NC(Cc1ccc2ccccc2c1)C(=O)O; ξOrn = NCCCC(N)C(=O)O; ξDab = NCCC(N)C(=O)O; ξDap = NCC(N)C(=O)O

Legend:
[1] = Cytotoxicity against human MRC5 cells assessed as inhibition of cell proliferation incubated for 4 hrs by MTT assay; assay type: toxicity, cell-based
How it was run: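 MRC-5 human embryonic lung fibroblasts cultured in MEM with 2 mM L-glutamine and 10% FBS, without antibiotics, at 37 °C in humidified 5% CO2. Cultures were tested for mycoplasma. IC50 from three or more independent measurements, given as mean ± SD.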

[2] = tested on: A20; assay: Cytotoxicity against mouse A20 lymphoma cells assessed as inhibition of cell proliferation incubated for 4 hrs by MTT assay; assay type: functional, cell-based; settings: A20, 4 h
How it was run: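 Murine A20 cells cultured in RPMI-1640 with 2 mM L-glutamine, 1.5 g/L sodium bicarbonate, 4.5 g/L glucose, 10 mM HEPES, 1.0 mM sodium pyruvate, 0.05 mM 2-mercaptoethanol and 10% FBS, without antibiotics, at 37 °C, 5% CO2. IC50 from three or more independent measurements, given as mean ± SD.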

[3] = Cytotoxicity against mouse AT84 cells assessed as inhibition of cell proliferation incubated for 4 hrs by MTT assay; assay type: functional, cell-based; settings: AT84, 4 h
[4] = Stability in pooled and cryopreserved human hepatocytes assessed as intrinsic clearance measured per 10^6 cells at 1 uM measured for 90 mins by LC-MS/MS analysis; assay type: ADME, cell-based, Hepatocyte; settings: read-out: CLH
How it was run: (§1)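 Pooled cryopreserved hepatocytes at 0.5 million cells/mL, incubated at about 37 °C with 1 μM initial peptide. Supernatant after centrifugation analysed by LC–MS/MS (MRM) using a D-Trp7,9,10-substance P internal standard. Peak height was referenced to time zero, and t1/2 = −0.693/slope of ln concentration vs time. Clint = 0.693/t1/2 × Vinc per million cells. Testosterone, midazolam and 4-methylumbelliferone were the positive controls. Duplicates; mean of two experiments.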

[5] = Stability in pooled and cryopreserved rat hepatocytes assessed as intrinsic clearance measured per 10^6 cells at 1 uM measured for 90 mins by LC-MS/MS analysis; assay type: ADME, cell-based, Hepatocyte; settings: read-out: CLH; how it was run: as §1
[6] = Stability in pooled and cryopreserved human hepatocytes assessed as half life at 1 uM measured for 90 mins by LC-MS/MS analysis; assay type: ADME, cell-based, Hepatocyte
How it was run: (§2)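 Pooled cryopreserved rat or human hepatocytes, 0.5 million cells/mL, ~37 °C, peptide at 1 μM initial. Supernatants analysed by LC–MS/MS with peak height referenced to time zero. t1/2 = −0.693/slope of ln concentration vs time. Duplicate experiments. Testosterone, midazolam and 4-methylumbelliferone served as metabolic-competence controls.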

[7] = Stability in pooled and cryopreserved rat hepatocytes assessed as half life at 1 uM measured for 90 mins by LC-MS/MS analysis; assay type: ADME, cell-based, Hepatocyte; how it was run: as §2

| Structure (SMILES) | IC50 at 4 h [1] | IC50 [2] | IC50 [3] | hepatocyte CLint at 1 µM [4] | hepatocyte CLint at 1 µM [5] | half-life at 1 µM [6] | half-life at 1 µM [7] |
| --- | --- | --- | --- | --- | --- | --- | --- |
| NCCCC[C@H](NC(=O)[C@H](Cc1c[nH]c2ccccc12)NC(=O)[C@H](Cc1c[nH]c2ccccc12)NC(=O)[C@H](CCCCN)NC(=O)[C@H](CCCCN)NC(=O)[C@H](Cc1c[nH]c2ccccc12)NC(=O)[C@H](Cc1c[nH]c2ccccc12)NC(=O)[C@H](CCCCN)NC(=O)[C@@H](N)CCCCN)C(N)=O (H-KKWWKKWWK-NH2) | > 357 µM | 37.3 µM | 31 µM | – | – | – | – |
| NCCCC[C@H](NC(=O)[C@H](Cc1c[nH]c2ccccc12)NC(=O)C(NC(=O)[C@H](CCCCN)NC(=O)[C@H](CCCCN)NC(=O)[C@H](Cc1c[nH]c2ccccc12)NC(=O)[C@H](Cc1c[nH]c2ccccc12)NC(=O)[C@H](CCCCN)NC(=O)[C@@H](N)CCCCN)C(c1ccccc1)c1ccccc1)C(N)=O (stereo not given in full) (H-KKWWKK[ξDip]WK-NH2) | 102 µM | 12.3 µM | 25.3 µM | – | – | – | – |
| NCCCC[C@H](NC(=O)[C@H](Cc1c[nH]c2ccccc12)NC(=O)[C@H](Cc1c[nH]c2ccccc12)NC(=O)[C@H](CCCCN)NC(=O)[C@H](CCCCN)NC(=O)[C@@H](NC(=O)[C@H](Cc1c[nH]c2ccccc12)NC(=O)[C@H](CCCCN)NC(=O)[C@@H](N)CCCCN)C(c1ccccc1)c1ccccc1)C(N)=O (H-KKW[Dip]KKWWK-NH2) | > 347 µM | 134 µM | 113 µM | – | – | – | – |
| NCCCC[C@H](NC(=O)[C@H](Cc1c[nH]c2ccccc12)NC(=O)[C@H](Cc1c[nH]c2ccccc12)NC(=O)[C@H](CCCCN)NC(=O)[C@H](CCCCN)NC(=O)C(Cc1cccc2ccccc12)NC(=O)[C@H](Cc1c[nH]c2ccccc12)NC(=O)[C@H](CCCCN)NC(=O)[C@@H](N)CCCCN)C(N)=O (stereo not given in full) (H-KKW[ξ1Nal]KKWWK-NH2) | 238 µM | 24 µM | 26.3 µM | – | – | – | – |
| NCCCC[C@H](NC(=O)[C@H](Cc1c[nH]c2ccccc12)NC(=O)[C@H](Cc1c[nH]c2ccccc12)NC(=O)[C@H](CCCCN)NC(=O)[C@H](CCCCN)NC(=O)C(Cc1ccc2ccccc2c1)NC(=O)[C@H](Cc1c[nH]c2ccccc12)NC(=O)[C@H](CCCCN)NC(=O)[C@@H](N)CCCCN)C(N)=O (stereo not given in full) (H-KKW[ξ2Nal]KKWWK-NH2) | 257 µM | 26 µM | 29.3 µM | – | – | – | – |
| NCCCC[C@H](NC(=O)[C@H](Cc1c[nH]c2ccccc12)NC(=O)[C@H](Cc1c[nH]c2ccccc12)NC(=O)[C@H](CCCCN)NC(=O)[C@H](CCCCN)NC(=O)C(Cc1c2ccccc2cc2ccccc12)NC(=O)[C@H](Cc1c[nH]c2ccccc12)NC(=O)[C@H](CCCCN)NC(=O)[C@@H](N)CCCCN)C(N)=O (stereo not given in full) (H-KKW[ξAla(9-anthryl)]KKWWK-NH2) | 40 µM | 9.3 µM | 11 µM | – | – | – | – |
| NCCCC[C@H](NC(=O)[C@H](Cc1c[nH]c2ccccc12)NC(=O)[C@H](Cc1c[nH]c2ccccc12)NC(=O)[C@H](CCCCN)NC(=O)[C@H](CCCCN)NC(=O)C(Cc1ccc(-c2ccccc2)cc1)NC(=O)[C@H](Cc1c[nH]c2ccccc12)NC(=O)[C@H](CCCCN)NC(=O)[C@@H](N)CCCCN)C(N)=O (stereo not given in full) (H-KKW[ξBip]KKWWK-NH2) | 174 µM | 18.7 µM | 27.3 µM | – | – | – | – |
| NCCCC[C@H](NC(=O)[C@H](Cc1c[nH]c2ccccc12)NC(=O)[C@H](Cc1c[nH]c2ccccc12)NC(=O)[C@H](CCCCN)NC(=O)[C@H](CCCCN)NC(=O)C(NC(=O)[C@H](Cc1c[nH]c2ccccc12)NC(=O)[C@H](CCCCN)NC(=O)[C@@H](N)CCCCN)C(c1ccccc1)c1ccccc1)C(N)=O (stereo not given in full) (H-KKW[ξDip]KKWWK-NH2) | 287 µM | 25.7 µM | 24.7 µM | – | – | – | – |
| NCCCC[C@H](NC(=O)C(NC(=O)[C@H](Cc1c[nH]c2ccccc12)NC(=O)[C@H](CCCCN)NC(=O)[C@H](CCCCN)NC(=O)C(NC(=O)[C@H](Cc1c[nH]c2ccccc12)NC(=O)[C@H](CCCCN)NC(=O)[C@@H](N)CCCCN)C(c1ccccc1)c1ccccc1)C(c1ccccc1)c1ccccc1)C(N)=O (stereo not given in full) (H-KKW[ξDip]KKW[ξDip]K-NH2) | 80 µM | 12 µM | 15 µM | – | – | – | – |
| NCCCC[C@H](NC(=O)[C@H](Cc1c[nH]c2ccccc12)NC(=O)[C@H](Cc1c[nH]c2ccccc12)NC(=O)[C@H](CCCCN)NC(=O)[C@H](CCCCN)NC(=O)[C@H](Cc1c[nH]c2ccccc12)NC(=O)C(NC(=O)[C@H](CCCCN)NC(=O)[C@@H](N)CCCCN)C(c1ccccc1)c1ccccc1)C(N)=O (stereo not given in full) (H-KK[ξDip]WKKWWK-NH2) | 488 µM | 51.7 µM | 36.7 µM | – | – | – | – |
| NCCCC[C@H](NC(=O)C(NC(=O)[C@H](Cc1c[nH]c2ccccc12)NC(=O)[C@H](CCCCN)NC(=O)[C@H](CCCCN)NC(=O)[C@H](Cc1c[nH]c2ccccc12)NC(=O)[C@H](Cc1c[nH]c2ccccc12)NC(=O)[C@@H](N)CCCCN)C(c1ccccc1)c1ccccc1)C(N)=O (stereo not given in full) (H-KWWKKW[ξDip]K-NH2) | 43.9 µM | 13.5 µM | – | – | – | – | – |
| NCCCC[C@H](NC(=O)C(NC(=O)[C@H](Cc1c[nH]c2ccccc12)NC(=O)[C@H](CCCCN)NC(=O)[C@H](CCCCN)NC(=O)[C@@H](N)Cc1c[nH]c2ccccc12)C(c1ccccc1)c1ccccc1)C(N)=O (stereo not given in full) (H-WKKW[ξDip]K-NH2) | 460 µM | 247 µM | – | – | – | – | – |
| NCCCC[C@H](NC(=O)C(NC(=O)[C@H](Cc1c[nH]c2ccccc12)NC(=O)[C@H](CCCCN)NC(=O)[C@H](CCCCN)NC(=O)[C@H](Cc1c[nH]c2ccccc12)NC(=O)[C@@H](N)Cc1c[nH]c2ccccc12)C(c1ccccc1)c1ccccc1)C(N)=O (stereo not given in full) (H-WWKKW[ξDip]K-NH2) | 53.2 µM | 20.3 µM | – | – | – | – | – |
| NCCC(N)C(=O)NC(CCN)C(=O)N[C@@H](Cc1c[nH]c2ccccc12)C(=O)NC(C(=O)NC(CCN)C(=O)NC(CCN)C(=O)N[C@@H](Cc1c[nH]c2ccccc12)C(=O)N[C@@H](Cc1c[nH]c2ccccc12)C(=O)NC(CCN)C(N)=O)C(c1ccccc1)c1ccccc1 (stereo not given in full) (H-[ξDab][ξDab]W[ξDip][ξDab][ξDab]WW[ξDab]-NH2) | 97.7 µM | 8.3 µM | 14.3 µM | – | – | – | – |
| NCC(N)C(=O)NC(CN)C(=O)N[C@@H](Cc1c[nH]c2ccccc12)C(=O)NC(C(=O)NC(CN)C(=O)NC(CN)C(=O)N[C@@H](Cc1c[nH]c2ccccc12)C(=O)N[C@@H](Cc1c[nH]c2ccccc12)C(=O)NC(CN)C(N)=O)C(c1ccccc1)c1ccccc1 (stereo not given in full) (H-[ξDap][ξDap]W[ξDip][ξDap][ξDap]WW[ξDap]-NH2) | 516 µM | 67.7 µM | 154 µM | – | – | – | – |
| NCCCC(N)C(=O)NC(CCCN)C(=O)N[C@@H](Cc1c[nH]c2ccccc12)C(=O)NC(C(=O)NC(CCCN)C(=O)NC(CCCN)C(=O)N[C@@H](Cc1c[nH]c2ccccc12)C(=O)N[C@@H](Cc1c[nH]c2ccccc12)C(=O)NC(CCCN)C(N)=O)C(c1ccccc1)c1ccccc1 (stereo not given in full) (H-[ξOrn][ξOrn]W[ξDip][ξOrn][ξOrn]WW[ξOrn]-NH2) | 323 µM | 21.7 µM | 23 µM | – | – | – | – |
| Cc1cc(=O)oc2cc(O)ccc12 [HYMECROMONE] | – | – | – | 127 µL/min/1e6 cells | 373 µL/min/1e6 cells | 11 min | 4 min |
| Cc1ncc2n1-c1ccc(Cl)cc1C(c1ccccc1F)=NC2 [MIDAZOLAM] | – | – | – | < 7 µL/min/1e6 cells | 51 µL/min/1e6 cells | > 200 min | 27 min |
| C[C@]12CC[C@H]3[C@@H](CCC4=CC(=O)CC[C@@]43C)[C@@H]1CC[C@@H]2O [TESTOSTERONE] | – | – | – | 333 µL/min/1e6 cells | 811 µL/min/1e6 cells | – | – |
